Activity calls are given as the source filed them. The calls are words filed in the database; no cut-off is given here.
How the values were obtained:
[1] = molecular target: Transcription factor p65 (Mus musculus) (UniProt Q04207); assay: Inhibition of kappaB DNA binding to NFkappaB p65 in LPS-stimulated mouse RAW264.7 nuclear extract at 3 to 10 ug/ml after 15 mins by colorimetric method
In short: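 RAW264.7 cells stimulated with LPS 2 h to accumulate nuclear NF-κB. Nuclear extract prepared; compound added directly to extract. p65-κB DNA binding read with TransAM NF-κB p65 kit. Mean ± SD of 3 independent experiments.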

[2] = molecular target: Transcription factor p65 (Mus musculus) (UniProt Q04207); assay: Inhibition of LPS-induced NFkappaB p65 activation in mouse RAW264.7 cells at 0.3 to 1 ug/ml preincubated for 30 mins followed by LPS addition measured after 2 hrs by kappaB DNA binding based colorimetric method; assay type: cell-based
In short: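 RAW264.7 cells given compound 30 min before LPS, stimulated 2 h. Nuclear extract prepared. p65 binding measured on κB DNA-coated dish with labeled p65 antibody (TransAM kit). Mean ± SD of 3 independent experiments.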

[3] = molecular target: Transcription factor p65 (Mus musculus) (UniProt Q04207); assay: Inhibition of LPS-induced NFkappaB p65-mediated iNOS induction in mouse RAW264.7 cells assessed as reduction in NO production at 0.3 to 10 ug/ml preincubated for 30 mins followed by LPS addition measured after 24 hrs by Griess assay; assay type: cell-based
In short: (§1)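 RAW264.7 cells given compound 30 min before LPS, then incubated 24 h. Nitrite in medium measured by Griess assay. Mean ± SD of 3 determinations.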

[4] = molecular target: Transcription factor p65 (Homo sapiens) (UniProt Q04206); assay: Inhibition of constitutively activated NFkappaB p65 in human ES2 cells at 3 to 10 ug/ml after 2 hrs by kappaB DNA binding based colorimetric method; assay type: cell-based
In short: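 ES-2 cells exposed to compound 2 h. Nuclear extract prepared. p65 binding to κB DNA-coated dish detected with labeled p65 antibody.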

ES2 [5] = assay: Anti-invasive activity against human ES2 cells at 1 to 10 ug/ml after 24 hrs by Diff-Quick staining based matrigel chamber assay; assay type: functional, cell-based
In short: (§2)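 ES-2 ovarian clear cell carcinoma cells exposed to compound 24 h; invasion through Matrigel chamber. Mean ± SD of 4 fields.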

[6] = Chemical stability in PBS at 100 ug/ml up to 12 hrs at 37 degC by HPLC analysis; assay type: physicochemical; conditions: buffer
In short: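 Compound dissolved in PBS at 100 µg/ml, held at 37 °C for 0, 30 min, 1, 2, 6, 12 h. Extracted into ethyl acetate, dried, then quantified by HPLC. Column: ODS at 40 °C. Mobile phase: acetonitrile/0.1% ammonium acetate (22:78), 0.3 mL/min. UV detection at 254 nm. Mean ± SD of 3 determinations.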

RAW264.7 = assay: Cytotoxicity against mouse RAW264.7 cells assessed as reduction in cell viability up to 1 ug/ml after 24 hrs by MTT assay; assay type: cell-based; conditions: raw264.7, 24 h
In short: (§3)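 Cells treated with compound 24 h; viability by MTT. Mean ± SD of 3 determinations.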

[7] = molecular target: Transcription factor p65 (Mus musculus) (UniProt Q04207); assay: Inhibition of LPS-induced NFkappaB p65-mediated iNOS induction in mouse RAW264.7 cells assessed as reduction in NO production preincubated for 30 mins followed by LPS addition measured after 24 hrs by Griess assay; assay type: cell-based; in short: as §1
[8] = molecular target: Transcription factor p65 (Mus musculus) (UniProt Q04207); assay: Inhibition of LPS-induced NFkappaB p65-mediated iNOS mRNA expression in mouse RAW264.7 cells at 0.1 to 1 ug/ml preincubated for 30 mins followed by LPS addition measured after 24 hrs by qPCR method; assay type: cell-based
In short: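 RAW264.7 cells incubated with compound plus LPS 24 h; iNOS mRNA detected by semi-quantitative PCR.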

[9] = molecular target: Transcription factor p65 (Mus musculus) (UniProt Q04207); assay: Inhibition of LPS-induced NFkappaB p65-mediated IL-6 secretion in mouse RAW264.7 cells at 0.1 to 1 ug/ml preincubated for 30 mins followed by LPS addition measured after 24 hrs by ELISA; assay type: cell-based
In short: (§4)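 RAW264.7 cells given compound 30 min before LPS, then incubated 24 h. IL-6, IL-1β, TNF-α in medium quantified by ELISA. Mean ± SD of 3 determinations.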

[10] = molecular target: Transcription factor p65 (Mus musculus) (UniProt Q04207); assay: Inhibition of LPS-induced NFkappaB p65-mediated IL-1beta secretion in mouse RAW264.7 cells at 0.1 to 1 ug/ml preincubated for 30 mins followed by LPS addition measured after 24 hrs by ELISA; assay type: cell-based; in short: as §4
[11] = molecular target: Transcription factor p65 (Mus musculus) (UniProt Q04207); assay: Inhibition of LPS-induced NFkappaB p65-mediated TNF-alpha secretion in mouse RAW264.7 cells at 0.1 to 1 ug/ml preincubated for 30 mins followed by LPS addition measured after 24 hrs by ELISA; assay type: cell-based; in short: as §4
[12] = molecular target: Transcription factor p65 (Homo sapiens) (UniProt Q04206); assay: Inhibition of kappaB DNA binding to NFkappaB p65 in human ES2 nuclear extract at 3 to 10 ug/ml after 15 mins by colorimetric method
In short: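 Compound added directly to ES-2 nuclear extract. p65 binding to κB DNA-coated dish detected with labeled p65 antibody. Mean ± SD of 3 independent experiments.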

[13] = Cytotoxicity against human ES2 cells assessed as reduction in cell viability up to 30 ug/ml after 24 hrs by MTT assay; assay type: cell-based; conditions: es2, 24 h; in short: as §3
ES2 [14] = assay: Antimigratory activity against human ES2 cells at 1 to 10 ug/ml after 24 hrs by radius 96-well migration assay; assay type: functional, cell-based
In short: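 ES-2 cells treated 24 h; migration read by Radius 96-well cell migration assay. Mean ± SD of 3 determinations.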

ES2 [15] = assay: Anti-invasive activity against human ES2 cells at 0.1 to 0.3 ug/ml after 24 hrs by Diff-Quick staining based matrigel chamber assay; assay type: functional, cell-based; in short: as §2
[16] = molecular target: Transcription factor p65 (Homo sapiens) (UniProt Q04206); assay: Inhibition of NFkappaB p65 in human ES2 cells assessed as reduction in MMP2 secretion at 3 to 10 ug/ml after 24 hrs by ELISA; assay type: cell-based
In short: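 ES-2 cells incubated with compound 24 h; secreted MMP-2 in medium by ELISA. Mean ± SD of 3 determinations.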

[17] = molecular target: Transcription factor p65 (Homo sapiens) (UniProt Q04206); assay: Inhibition of NFkappaB p65 in human ES2 cells assessed as reduction in MMP2 mRNA expression at 0.1 to 1 ug/ml after 24 hrs by qPCR method; assay type: cell-based
In short: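 ES-2 cells incubated with compound 24 h; MMP-2 mRNA detected by semi-quantitative PCR.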

[18] = molecular target: Transcription factor p65 (Mus musculus) (UniProt Q04207); assay: Inhibition of LPS-induced NFkappaB p65-mediated iNOS induction in mouse RAW264.7 cells assessed as reduction in NO production at 1 ug/ml using 12 hrs PBS incubated compound preincubated for 30 mins with cells followed by LPS addition measured after 24 hrs by Griess assay; assay type: cell-based
In short: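 Compound pre-incubated in PBS at 100 µg/ml, then added to RAW264.7 cells to give 1 µg/ml. LPS 10 ng/ml added 30 min later, 24 h. NO by Griess assay. Mean ± SD of 3 determinations.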

Transcription factor p65 (Mus musculus), sequence (Q04207 whole entry): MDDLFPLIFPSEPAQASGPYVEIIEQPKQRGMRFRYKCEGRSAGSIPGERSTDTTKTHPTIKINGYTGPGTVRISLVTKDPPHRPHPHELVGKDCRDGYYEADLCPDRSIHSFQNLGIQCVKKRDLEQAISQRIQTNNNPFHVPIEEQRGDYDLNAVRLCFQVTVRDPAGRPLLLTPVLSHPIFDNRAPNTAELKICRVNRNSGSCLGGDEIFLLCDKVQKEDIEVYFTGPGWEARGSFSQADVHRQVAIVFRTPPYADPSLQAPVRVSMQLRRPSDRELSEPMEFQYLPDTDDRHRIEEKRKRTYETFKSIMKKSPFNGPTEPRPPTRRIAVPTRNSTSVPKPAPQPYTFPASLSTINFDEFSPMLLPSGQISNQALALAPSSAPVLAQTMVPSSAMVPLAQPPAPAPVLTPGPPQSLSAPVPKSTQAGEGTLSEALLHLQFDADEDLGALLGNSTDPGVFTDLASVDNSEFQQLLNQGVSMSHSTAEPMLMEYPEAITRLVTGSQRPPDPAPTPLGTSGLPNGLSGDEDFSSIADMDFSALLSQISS
Transcription factor p65 (Homo sapiens), sequence (Q04206 whole entry): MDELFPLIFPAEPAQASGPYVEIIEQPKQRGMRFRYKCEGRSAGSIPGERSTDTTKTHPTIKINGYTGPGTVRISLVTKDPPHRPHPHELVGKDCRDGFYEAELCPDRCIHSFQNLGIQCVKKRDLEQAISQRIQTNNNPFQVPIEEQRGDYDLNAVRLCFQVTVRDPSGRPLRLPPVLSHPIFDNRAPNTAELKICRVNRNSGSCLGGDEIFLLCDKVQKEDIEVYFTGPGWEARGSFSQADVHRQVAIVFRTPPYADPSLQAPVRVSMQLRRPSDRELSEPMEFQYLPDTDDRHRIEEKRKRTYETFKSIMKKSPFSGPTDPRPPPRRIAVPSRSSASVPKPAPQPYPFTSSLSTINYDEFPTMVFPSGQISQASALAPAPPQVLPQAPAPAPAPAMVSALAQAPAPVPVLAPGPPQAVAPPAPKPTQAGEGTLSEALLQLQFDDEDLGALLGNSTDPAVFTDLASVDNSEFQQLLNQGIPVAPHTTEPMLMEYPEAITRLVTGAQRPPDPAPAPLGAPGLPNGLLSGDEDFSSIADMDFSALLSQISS

Structure (SMILES) | inhibition [1] | inhibition [2] | inhibition [3] | inhibition [4] | inhibition (ES2 [5]) | Stability [6] | Activity (RAW264.7) | inhibition [7] | inhibition [8] | inhibition [9] | inhibition [10] | inhibition [11] | inhibition [12] | Activity [13] | inhibition (ES2 [14]) | inhibition (ES2 [15]) | inhibition [16] | inhibition [17] | inhibition [18]
O=C(NC1=CC(=O)[C@H]2O[C@H]2[C@H]1O)c1ccccc1O [DEHYDROXYMETHYLEPOXYQUINOMICIN] | Active | Active | Active | Active | Active | Unstable | – | – | – | – | – | – | – | – | – | – | – | – | –
C=C1C(=O)OC[C@H]1NC(=O)c1ccccc1O | Active | Active | – | Active | – | Stable | Non-Toxic | Dose-dependent effect | Active | Active | Active | Active | Active | Non-Toxic | Active | Active | Active | Active | Active
